Source: ChEMBL document CHEMBL1125579, “Relative structure-inhibition analyses of the N-benzoyl and N-(phenylsulfonyl) amino acid aldose reductase inhibitors” (J Med Chem, 1991)

Target: Aldo-keto reductase family 1 member B1 (Rattus norvegicus, UniProt P07943)
Assay: Inhibitory activity against aldose reductase in rat lens
Summary of the method: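 Rat lens enzyme: 100 lenses from frozen rat eyes homogenized in distilled water and centrifuged at 5 °C; the supernatant was brought to 40% ammonium sulfate saturation and the freshly prepared supernatant was used. NADPH loss was read at 340 nm for 3 min.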

| Compound | IC50 [µM] |
| --- | --- |
| O=C(O)CN(C(=O)c1ccccc1)c1ccccc1 | 6.3 |
| O=C(O)CNC(=O)c1ccc(NC(=O)Cc2ccccc2)cc1 | 21 |
| CN(CC(=O)O)C(=O)c1ccc([N+](=O)[O-])cc1 | 26 |
| O=C(O)CNC(=O)c1cccc(NC(=O)c2ccccc2)c1 | 49 |
| CN(CC(=O)O)C(=O)c1ccc(NC(=O)c2ccccc2)cc1 | 2.8 |
| O=C(O)CN(C(=O)c1ccc2ccccc2c1)c1ccccc1 | 19 |
| COc1ccc(C(=O)N(C)CC(=O)O)cc1 | 6.7 |
| O=C(O)CN(C(=O)c1ccc(F)cc1)c1ccccc1 | 8.2 |
| CN(CC(=O)O)C(=O)c1ccc(F)cc1 | 8.8 |
| CN(CC(=O)O)C(=O)c1ccc(N)cc1 | 11 |
| Nc1ccc(C(=O)N(CC(=O)O)c2ccccc2)cc1 | 12 |
| O=C(O)CNC(=O)c1cccc2ccccc12 | 220 |
| O=C(O)CNC(=O)c1ccc2ccccc2c1 | 70 |
| O=C(O)CN(C(=O)c1ccc([N+](=O)[O-])cc1)c1ccccc1 | 0.56 |
| O=C(O)CN(C(=O)c1cccc2ccccc12)c1ccccc1 | 8.5 |
| O=C(O)CNC(=O)c1ccc(NC(=O)c2ccccc2)cc1 | 9.6 |
| O=C(O)CN(C(=O)c1ccc(NC(=O)c2ccccc2)cc1)c1ccccc1 | 0.24 |
| Cc1ccc(C(=O)N(C)CC(=O)O)cc1 | 13 |
| CN(CC(=O)O)C(=O)c1ccccc1 | 23 |
| CN(CC(=O)O)C(=O)c1cccc2ccccc12 | 40 |
| Cc1ccc(C(=O)N(CC(=O)O)c2ccccc2)cc1 | 3.7 |
| COc1ccc(C(=O)N(CC(=O)O)c2ccccc2)cc1 | 3.2 |
| O=C(O)CNC(=O)c1ccc(NC(=O)CCc2ccccc2)cc1 | 45 |
| CN(CC(=O)O)C(=O)c1ccc2ccccc2c1 | 19 |
